Laboratory results published in ChEMBL document CHEMBL2375209, “Fungal ABC transporter-associated activity of isoflavonoids from the root extract of Dalea formosa” (2013).
Converted amounts (≈) assume the structure as drawn. The source made the active and inactive calls. No cut-off for these calls is given here.

Experiments:
Format in all cases: functional
Nakaseomyces glabratus = assay: Antifungal activity against wild type Candida glabrata CCM 8270 after 46 to 50 hrs by broth microdilution assay
Summary of the method: (§1)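 CLSI M27-A broth microdilution in MOPS-buffered (pH 7) RPMI 1640. Samples added from DMSO stocks (solvent ≤1.2%, matched in controls), serially diluted before inoculation. Growth read as OD550 plus visual inspection at 24 and 48 h. MIC = lowest concentration inhibiting growth ≥80% vs drug-free control; three independent measurements.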

Candida albicans = assay: Antifungal activity against wild type Candida albicans CCM 8320 after 46 to 50 hrs by broth microdilution assay; summary of the method: as §1
Saccharomyces cerevisiae [1] = assay: Antifungal activity against PDR5/SNQ2/YOR1 deficient Saccharomyces cerevisiae after 24 to 48 hrs by microdilution assay
Summary of the method: (§2)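 96-well microdilution; samples added from DMSO stocks (solvent ≤1.2%, matched in controls), serially diluted before inoculation; trifluoperazine, ketoconazole and fluconazole as positive controls. Growth read as OD550 plus visual inspection at 24 and 48 h. MIC = lowest concentration giving ≥80% growth inhibition vs drug-free control; values observed in three independent measurements.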

Saccharomyces cerevisiae [2] = assay: Antifungal activity against PDR1/PDR3 deficient Saccharomyces cerevisiae after 24 to 48 hrs by microdilution assay; summary of the method: as §2
Saccharomyces cerevisiae [3] = assay: Antifungal activity against PDR5/SNQ2/YOR1 deficient Saccharomyces cerevisiae expressing PDR1 to 3 allele and heterologously overproduced Cdr1p gene after 24 to 48 hrs by microdilution; summary of the method: as §2
Saccharomyces cerevisiae [4] = assay: Antifungal activity against wild type Saccharomyces cerevisiae after 24 to 48 hrs by microdilution assay; summary of the method: as §2
Saccharomyces cerevisiae [5] = assay: Antifungal activity against PDR5/SNQ2/YOR1 deficient Saccharomyces cerevisiae expressing PDR1 to 3 allele after 24 to 48 hrs by microdilution assay; summary of the method: as §2

SMILES | MIC (Nakaseomyces glabratus) | MIC (Candida albicans) | MIC (Saccharomyces cerevisiae [1]) | MIC (Saccharomyces cerevisiae [2]) | MIC (Saccharomyces cerevisiae [3]) | MIC (Saccharomyces cerevisiae [4]) | MIC (Saccharomyces cerevisiae [5])
COc1ccc(C[C@H]2OC(=O)C=C2c2ccc(O)cc2O)cc1 | 244 µg/mL (≈ 781 µM) | inactive | – | – | – | – | –
COc1ccc([C@H]2COc3c(ccc(O)c3O)C2)c2c1C=CC(C)(C)O2 | 30.5 µg/mL (≈ 86.1 µM) | 61 µg/mL (≈ 172 µM) | 30.5 µg/mL (≈ 86.1 µM) | 15.2 µg/mL (≈ 42.9 µM) | 244 µg/mL (≈ 688 µM) | 30.5 µg/mL (≈ 86.1 µM) | 30.5 µg/mL (≈ 86.1 µM)
COc1ccc2c(c1CC=C(C)C)O[C@@H]1c3ccc(O)cc3OC[C@H]21 [ENT-SANDWICENSIN] | 30.5 µg/mL (≈ 90.1 µM) | inactive | 1.9 µg/mL (≈ 5.61 µM) | 3.8 µg/mL (≈ 11.2 µM) | > 244 µg/mL | 30.5 µg/mL (≈ 90.1 µM) | 1.9 µg/mL (≈ 5.61 µM)
C=CC(C)(C)c1cc([C@@H]2COc3c(ccc(O)c3O)C2)c(OC)cc1OC | – | – | 3.8 µg/mL (≈ 10.3 µM) | 3.8 µg/mL (≈ 10.3 µM) | 61 µg/mL (≈ 165 µM) | 15.2 µg/mL (≈ 41 µM) | 3.8 µg/mL (≈ 10.3 µM)
C=CC(C)(C)c1cc(C2COc3cc(O)c(CC=C(C)C)c(O)c3C2=O)c(O)cc1O (racemic) | – | – | 0.95 µg/mL (≈ 2.24 µM) | 0.95 µg/mL (≈ 2.24 µM) | > 244 µg/mL | 15.2 µg/mL (≈ 35.8 µM) | 0.95 µg/mL (≈ 2.24 µM)
C=CC(C)(C)c1cc([C@]2(O)COc3cc(O)c(CC=C(C)C)c(O)c3C2=O)c(O)cc1O | 122 µg/mL (≈ 277 µM) | inactive | 3.8 µg/mL (≈ 8.63 µM) | 15.2 µg/mL (≈ 34.5 µM) | 244 µg/mL (≈ 554 µM) | 61 µg/mL (≈ 138 µM) | 3.8 µg/mL (≈ 8.63 µM)
COc1ccc([C@H]2COc3c(ccc(O)c3O)C2)c(O)c1CC=C(C)C | – | – | 3.8 µg/mL (≈ 10.7 µM) | 3.8 µg/mL (≈ 10.7 µM) | 30.5 µg/mL (≈ 85.6 µM) | 15.2 µg/mL (≈ 42.6 µM) | 3.8 µg/mL (≈ 10.7 µM)
COc1ccc(C2COc3cc(O)cc(O)c3C2=O)c2c1C=CC(C)(C)O2 (racemic) | 7.6 µg/mL (≈ 20.6 µM) | 15 µg/mL (≈ 40.7 µM) | 1.9 µg/mL (≈ 5.16 µM) | 1.9 µg/mL (≈ 5.16 µM) | 244 µg/mL (≈ 662 µM) | 7.6 µg/mL (≈ 20.6 µM) | 1.9 µg/mL (≈ 5.16 µM)
